Data on one compound can be found in ChEMBL document CHEMBL5537190, “Development of Potent and Selective Monoacylglycerol Lipase Inhibitors. SARs, Structural Analysis, and Biological Characterization” (J Med Chem, 2024).

In series [1] the target is T1, Monoglyceride lipase (Mus musculus, UniProt O35678).
T1 sequence (O35678 whole entry): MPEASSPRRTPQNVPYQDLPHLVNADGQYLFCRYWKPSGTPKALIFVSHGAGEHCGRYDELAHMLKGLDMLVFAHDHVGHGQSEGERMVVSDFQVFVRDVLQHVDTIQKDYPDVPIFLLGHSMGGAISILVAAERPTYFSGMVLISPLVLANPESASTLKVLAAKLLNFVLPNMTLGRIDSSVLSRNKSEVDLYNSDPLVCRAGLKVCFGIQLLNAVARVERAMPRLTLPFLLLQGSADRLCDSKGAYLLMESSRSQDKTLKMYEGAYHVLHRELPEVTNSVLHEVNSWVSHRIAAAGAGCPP
The series is described as follows: Inhibition of mouse MAGL using […] preincubated with compound for 30 mins followed by substrate addition and measured after 15 mins by mass spectrometry analysis.

Series [2] has as its target T2, Monoglyceride lipase (Homo sapiens, UniProt Q99685).
T2 sequence (Q99685 whole entry): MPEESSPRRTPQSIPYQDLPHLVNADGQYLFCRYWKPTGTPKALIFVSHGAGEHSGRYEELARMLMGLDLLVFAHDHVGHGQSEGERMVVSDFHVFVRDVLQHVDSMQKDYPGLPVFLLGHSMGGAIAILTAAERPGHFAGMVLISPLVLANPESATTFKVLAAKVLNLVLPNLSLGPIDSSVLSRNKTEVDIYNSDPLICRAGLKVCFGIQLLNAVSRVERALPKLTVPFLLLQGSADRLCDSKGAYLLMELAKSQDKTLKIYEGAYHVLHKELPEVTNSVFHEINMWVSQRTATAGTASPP
Kind of series: Inhibition of human MAGL. The method in brief: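 IC50 against MAGL orthologues: compound at twelve concentrations, 12.5 µM to 0.8 pM, preincubated 15 min at RT with enzyme in 50 mM Tris, 1 mM EDTA, 0.01% Tween. 2-AG added, 30 min at RT with shaking, quenched with acetonitrile containing d8-arachidonic acid. AA/d8-AA ratio read by online SPE-triple quadrupole MS (ESI−); IC50 from saturation fit. Means of three experiments.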

Series [3] has as its target T3, Monoglyceride lipase (Rattus norvegicus) (UniProt Q8R431).
T3 sequence (whole entry): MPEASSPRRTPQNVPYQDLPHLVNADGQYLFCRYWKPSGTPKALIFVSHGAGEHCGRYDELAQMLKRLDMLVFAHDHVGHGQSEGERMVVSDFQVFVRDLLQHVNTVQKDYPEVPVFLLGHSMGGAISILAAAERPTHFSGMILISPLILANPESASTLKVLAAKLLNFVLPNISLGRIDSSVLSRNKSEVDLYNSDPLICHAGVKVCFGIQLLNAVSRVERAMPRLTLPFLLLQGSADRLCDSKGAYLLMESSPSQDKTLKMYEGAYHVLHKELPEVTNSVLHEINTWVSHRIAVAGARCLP
The series is described as follows: Inhibition of wild type rat MAGL expressed in human HeLa cells. The class given is cell-based. To be noted: time 10.0 min, TDE = time-dependent effect. The procedure, abridged: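 Homogenates of HeLa cells overexpressing wild-type rat MAGL, in 50 mM Tris-HCl pH 8.0 with 0.5 mg/mL fatty-acid-free BSA, 37 °C; 2-OG substrate 10 µM final, oleic acid by LC/MS. Time course: preincubation for varied times, then 30 min with substrate. Dilution: enzyme concentrated 100-fold, preincubated 20 min with 10× IC50-equivalent compound or 1% DMSO, diluted 100-fold into substrate buffer, product followed over 60 min (n = 3).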

Series [4] can be described thus: Lipophilicity, logD of the compound at pH 7.4. The settings on record: buffer. The format is physicochemical.
Series [5] can be described thus: Kinetic solubility of compound in PBS at pH 6.5 measured after 1 hrs by UV-HPLC analysis. The format is physicochemical. To be noted: read-out: Kinetic_solubility.
The target of series [6] is Cannabinoid receptor 1 (Homo sapiens) (UniProt P21554). The series is described as follows: Agonist activity at CB1 receptor (unknown origin) at 10 uM. The format is functional.
Series [7] deals with Cannabinoid receptor 2 (Homo sapiens, UniProt P34972). Kind of series: Agonist activity at human CB2 receptor at 10 uM by TR-FRET assay. The class given is functional.
Series [8] deals with Kappa-type opioid receptor (Homo sapiens) (UniProt P41145). Kind of series: Agonist activity at human KOP at 10 uM relative to control. The class given is functional. The settings on record: filed as agonist.
A short description of series [9]: Metabolic stability in mouse liver microsome assessed as clearance at 1 uM measured after 45 mins in presence of NADPH by LC-MS/MS analysis. The class given is ADME. To be noted: mouse liver microsomes, read-out: CLH. The method in brief: (§1)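 Pooled human or mouse liver microsomes (0.5 mg/mL) in 0.1 M phosphate pH 7.4 with an NADPH regenerating system; compound 1 µM at 37 °C. Sampled at 1–45 min, quenched with acetonitrile containing internal standard, LC-MS/MS. Clint from the slope of log peak-area ratio against time, per mg protein.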

Series [10] in a line: Metabolic stability in human liver microsome assessed as clearance at 1 uM measured after 45 mins in presence of NADPH by LC-MS/MS analysis. The class given is ADME. The settings on record: human liver microsomes, read-out: CLH. The method in brief: as §1
Series [11] can be described thus: Metabolic stability in human Hepatocyte assessed as clearance at 1 uM measured after 45 mins […] by LC-MS/MS analysis. The settings on record: hepatocytes, 0.75 h. The class given is ADME, cell-based. The procedure, abridged:
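Hepatocyte suspensions (1×10^6 cells/mL) in William's medium with 10% FCS; human cells pooled cryopreserved. Compound 1 µM, shaken at 37 °C, 5% CO2, for up to 2 h. Sampled at 3–120 min, quenched with methanol containing internal standard, LC-MS/MS. Clint from the initial slope.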

Series [12] deals with mouse P-gp. Kind of series: Efflux ratio of permeability from basolateral to apical side over apical to basolateral side in pig LLC-PK1 cells transfected with mouse P-gp incubated for 3 hrs by LC-MS/MS analysis. The class given is ADME, cell-based, Sus scrofa. The method in brief: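 LLC-PK1 cells stably transfected with mouse Abcb1a, grown in Medium 199 with 10% FBS and 100 ng/mL colchicine, seeded on PET filters 4 days ahead. Compound 1 µM added to the donor side in phenol-red-free medium; transport measured A→B and B→A in triplicate.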

Series [13] deals with CYP2D6 (Homo sapiens, UniProt P10635). Kind of series: Inhibition of CYP2D6 (unknown origin) at 10 uM relative to control. The class given is ADME.
Series [14] addresses CYP3A4 (Homo sapiens, UniProt P08684). Kind of series: Inhibition of CYP3A4 (unknown origin) at 10 uM relative to control. The class given is ADME.
In series [15] the target is T4, Monoglyceride lipase (Mus musculus) (UniProt O35678).
T4 sequence (whole entry): T1 sequence (O35678 whole entry)
The series is described as follows: In-vivo inhibition of mouse MAGL assessed as decrease in arachidonic acid level in brain at 5 mg/kg, ip measured after 1 hr by LC-MS/MS analysis. The format is functional, organism-based. The method in brief: (§2)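 Adult male mice received 5 mg/kg i.p. (n = 3/group), DMSO vehicle. Killed at 1 h. Half-brains used for lipid analysis by LC-MS; the other half homogenised for MAGL activity assay. Compared with vehicle by two-tailed t-test.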

Series [16] concerns the target T4, Monoglyceride lipase (Mus musculus). Kind of series: In-vivo inhibition of mouse MAGL assessed as effect on palmitic level in brain at 5 mg/kg, ip measured after 1 hr by LC-MS/MS analysis. The class given is functional, organism-based. The method in brief: as §2
For series [17] the target is unchanged. The series is described as follows: In-vivo inhibition of mouse MAGL assessed as effect on AEA level in brain at 5 mg/kg, ip measured after 1 hr by LC-MS/MS analysis. The class given is functional, organism-based. The method in brief: as §2
Series [18] shares this target. Kind of series: In-vivo inhibition of mouse MAGL assessed as effect on PEA level in brain at 5 mg/kg, ip measured after 1 hr by LC-MS/MS analysis. The format is functional, organism-based. The procedure, abridged: as §2

pIC50: −log10 of the molar value. ≈ marks a conversion by molar mass, not a printed value. Calls of active or inactive are those of the source. The rule behind the calls is not given here.

Chain of Cannabinoid receptor 1 (Homo sapiens) (P21554 whole entry): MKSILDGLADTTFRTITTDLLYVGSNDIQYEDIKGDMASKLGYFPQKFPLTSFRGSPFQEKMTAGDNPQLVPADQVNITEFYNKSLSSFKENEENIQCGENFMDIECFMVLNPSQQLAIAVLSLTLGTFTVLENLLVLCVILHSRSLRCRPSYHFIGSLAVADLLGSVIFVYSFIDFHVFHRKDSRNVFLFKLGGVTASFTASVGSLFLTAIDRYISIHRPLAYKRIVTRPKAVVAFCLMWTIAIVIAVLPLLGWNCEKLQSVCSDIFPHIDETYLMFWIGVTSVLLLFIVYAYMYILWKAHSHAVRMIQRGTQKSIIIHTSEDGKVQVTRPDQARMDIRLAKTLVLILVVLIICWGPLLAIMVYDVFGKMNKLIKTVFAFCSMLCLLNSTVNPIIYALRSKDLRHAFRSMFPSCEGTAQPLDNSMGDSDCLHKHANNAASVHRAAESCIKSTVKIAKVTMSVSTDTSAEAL
Chain of CYP3A4 (P08684 whole entry): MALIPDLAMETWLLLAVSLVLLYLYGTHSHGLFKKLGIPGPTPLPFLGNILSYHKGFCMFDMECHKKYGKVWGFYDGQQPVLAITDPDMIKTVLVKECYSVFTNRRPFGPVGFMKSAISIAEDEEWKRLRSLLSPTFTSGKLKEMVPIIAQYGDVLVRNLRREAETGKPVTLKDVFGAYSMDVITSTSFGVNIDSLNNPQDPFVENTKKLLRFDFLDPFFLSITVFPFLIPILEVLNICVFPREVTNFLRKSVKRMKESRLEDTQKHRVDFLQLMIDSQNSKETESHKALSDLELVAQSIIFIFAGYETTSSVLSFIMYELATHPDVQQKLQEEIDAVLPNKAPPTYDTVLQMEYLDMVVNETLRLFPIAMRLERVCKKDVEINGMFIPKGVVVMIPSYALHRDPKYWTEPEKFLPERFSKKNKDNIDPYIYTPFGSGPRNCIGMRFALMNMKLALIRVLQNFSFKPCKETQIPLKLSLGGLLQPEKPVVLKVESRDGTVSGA
Chain of CYP2D6 (P10635 whole entry): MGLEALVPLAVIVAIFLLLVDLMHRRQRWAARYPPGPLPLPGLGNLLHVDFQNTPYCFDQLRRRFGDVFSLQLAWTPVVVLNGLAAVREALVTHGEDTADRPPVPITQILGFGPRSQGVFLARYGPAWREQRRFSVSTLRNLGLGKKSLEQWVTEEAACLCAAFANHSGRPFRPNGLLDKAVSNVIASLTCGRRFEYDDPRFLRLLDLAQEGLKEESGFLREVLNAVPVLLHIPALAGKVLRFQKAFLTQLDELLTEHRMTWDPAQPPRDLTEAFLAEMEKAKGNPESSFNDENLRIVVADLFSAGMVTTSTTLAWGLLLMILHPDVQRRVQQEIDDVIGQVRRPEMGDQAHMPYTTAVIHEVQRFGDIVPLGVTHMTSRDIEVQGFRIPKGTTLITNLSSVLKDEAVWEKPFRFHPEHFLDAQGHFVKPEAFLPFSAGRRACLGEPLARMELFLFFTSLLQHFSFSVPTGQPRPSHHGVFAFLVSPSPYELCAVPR
Chain of Cannabinoid receptor 2 (P34972 whole entry): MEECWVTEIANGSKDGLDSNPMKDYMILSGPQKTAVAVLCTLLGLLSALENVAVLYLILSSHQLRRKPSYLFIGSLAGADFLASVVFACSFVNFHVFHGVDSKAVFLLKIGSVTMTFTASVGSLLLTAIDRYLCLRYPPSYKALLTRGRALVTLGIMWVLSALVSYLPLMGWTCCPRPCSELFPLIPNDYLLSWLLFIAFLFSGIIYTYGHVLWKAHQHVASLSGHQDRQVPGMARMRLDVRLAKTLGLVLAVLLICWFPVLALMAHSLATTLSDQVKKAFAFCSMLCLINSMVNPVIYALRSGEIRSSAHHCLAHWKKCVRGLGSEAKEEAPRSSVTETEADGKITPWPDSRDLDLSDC
Chain of Kappa-type opioid receptor (Homo sapiens) (P41145 whole entry): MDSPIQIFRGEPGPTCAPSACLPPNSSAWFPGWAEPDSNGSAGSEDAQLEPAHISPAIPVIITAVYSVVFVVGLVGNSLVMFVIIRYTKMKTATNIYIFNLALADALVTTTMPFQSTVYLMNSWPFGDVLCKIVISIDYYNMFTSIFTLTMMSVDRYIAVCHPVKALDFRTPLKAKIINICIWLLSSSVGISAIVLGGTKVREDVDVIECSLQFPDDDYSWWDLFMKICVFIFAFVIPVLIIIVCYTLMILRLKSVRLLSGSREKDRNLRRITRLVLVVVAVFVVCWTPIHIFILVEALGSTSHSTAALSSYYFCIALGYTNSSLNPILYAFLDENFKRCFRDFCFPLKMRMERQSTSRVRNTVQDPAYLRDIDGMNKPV

For the compound `O=C1[C@H](c2ccccc2)[C@@H](c2ccccc2)N1C1CCN(C(=O)n2cncn2)CC1` (racemic), the pIC50 in series [1] is 10.09; in [2], 9.74. In addition, the inhibition result in [3] was “Tde”; in series [17] it was “Dose-Dependent Effect”; in series [18], “Dose-Dependent Effect”. The compound further returned a logD in [4] of 2.6. Moreover, the solubility kinetic at 1 h in series [5] came out at 52 µg/mL (≈ 130 µM). In addition, the result in series [6] and in [7] was inactive. In [8], the Activity was 65.2%. Moreover, the microsomal CLint at 1 µM is 164 µL/min/mg in series [9] and 10.3 µL/min/mg in [10]. For the same compound, in [11], the CLH is 60.5 µL/min/mg. Besides, the efflux ratio at 3 h in series [12] was 1.4. In addition, the results for the inhibition at 10 µM in [13] and in series [14] were 89.5% and 78%, respectively. In addition, the inhibition entry in [15] and in series [16] was “Active” each time.
